Assay outcomes: PubChem, several laboratories
UPR XBP1 act = activators of adaptive XBP1 UPR arm, primary screen, cell-based, CHO-XBP1 luciferase reporter, luminescence, uHTS. activation, % at 20 µM. 330,000 compounds, 0.33% hits. IRE1-XBP1 UPR activation; percent of tunicamycin response, DMSO as zero;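 active = versus positive control, 20 µM dose yields 30% or more activation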
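Material: IRE1-XBP1 luciferase reporter CHO line / Quantity: one thousand reporter cells per well / Buffer or medium: F12 with 10% serum / Compound: 20 µM single concentration, DMSO 1% / Times: 6 h treatment, 37 °C / Detection: Steady-Glo luciferase glow luminescence, 10 min after reagent addition / Benchmarks: tunicamycin high, DMSO low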
p97 inhibitor = inhibitors of human p97 ATPase, primary screen, biochemical | AID 1481, 2009 | recombinant p97 ATPase, Kinase-Glo ATP luminescence, 3 h | inhibition, % at 8 µM | 220,000 compounds, 0.42% hits; in the data active = inhibition above about 15%
Target sequence (P55072 whole entry, looked up): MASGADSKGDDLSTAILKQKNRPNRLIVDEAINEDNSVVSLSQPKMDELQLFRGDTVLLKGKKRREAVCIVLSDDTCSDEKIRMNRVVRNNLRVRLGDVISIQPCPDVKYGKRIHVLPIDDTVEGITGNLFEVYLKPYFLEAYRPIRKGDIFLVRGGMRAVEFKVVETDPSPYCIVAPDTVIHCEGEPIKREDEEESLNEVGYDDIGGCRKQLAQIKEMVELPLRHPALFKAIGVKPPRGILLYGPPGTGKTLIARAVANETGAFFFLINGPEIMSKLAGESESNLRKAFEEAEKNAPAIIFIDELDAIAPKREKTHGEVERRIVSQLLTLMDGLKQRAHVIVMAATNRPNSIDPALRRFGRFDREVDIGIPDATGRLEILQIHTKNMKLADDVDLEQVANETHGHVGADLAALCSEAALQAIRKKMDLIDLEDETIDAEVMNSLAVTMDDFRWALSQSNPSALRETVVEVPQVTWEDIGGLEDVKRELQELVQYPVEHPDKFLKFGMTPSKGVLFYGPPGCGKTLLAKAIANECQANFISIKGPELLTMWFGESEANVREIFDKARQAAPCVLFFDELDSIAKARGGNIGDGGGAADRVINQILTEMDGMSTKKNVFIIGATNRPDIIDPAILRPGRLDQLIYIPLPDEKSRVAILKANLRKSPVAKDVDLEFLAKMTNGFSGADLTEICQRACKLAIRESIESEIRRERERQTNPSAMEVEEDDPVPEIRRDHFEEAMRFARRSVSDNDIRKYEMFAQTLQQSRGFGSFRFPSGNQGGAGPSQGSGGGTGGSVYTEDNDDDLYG
NS3 helicase inh = inhibitors of HCV NS3 helicase, primary screen, biochemical, Cy5 molecular beacon fluorescence; 290,000 compounds, 0.56% hits; Hepatitis C virus NS3 helicase; AID 1800, 2009; NS3 helicase DNA unwinding; inhibition, % at 10.9 µM;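 active = inhibition above the mean of all tested compounds plus 3 SD, set per campaign, cut at about 35% in these data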
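Test system: hepatitis C virus NS3 helicase domain fragment enzyme. Also added: annealed dual-labelled DNA beacon duplex, ATP-started. Timing: 60 min unwinding reaction at 25 °C after ATP addition. Technique: Cy5 fluorescence. Measure: % inhibition of unwinding.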
CHOP UPR activ = activators of apoptotic CHOP UPR arm, primary screen, cell-based, CHO-CHOP luciferase reporter, luminescence, uHTS; UPR activation; percent of tunicamycin response over DMSO baseline; activation, % at 10 µM; 330,000 compounds, 0.34% hits;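 active = at 10 µM dose, activation of 40% or more, normalized to positive control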
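Test system: CHO-CHOP cells, stable luciferase reporter of PERK-eIF2a-CHOP signalling | Quantity: 500 CHO-CHOP cells per well | Buffer or medium: F12 plus 10% serum | Compound dosing: 10 µM single point, 0.5% DMSO | Schedule: 6 h compound treatment, 37 °C | Signal: Luciferase luminescence | Control set: Tunicamycin high control, DMSO low control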
CHOP inhibitor = inhibitors of CHOP promoter induction, primary screen, cell-based, unfolded protein response, luciferase reporter | CHO-K1 CHOP-promoter luciferase, tunicamycin-induced, 15-18 h | 220,000 compounds, 3.8% hits | inhibition, % at 10 µM;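 active = compounds that reduced the stress-induced luciferase reporter signal by more than about 70% of percent inhibition, limit read from the data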
M18AAP inhibitor = PfM18AAP inhibitors, malaria aminopeptidase, primary screen, biochemical, QFRET, recombinant enzyme; M18 aspartyl aminopeptidase (Plasmodium falciparum 3D7); inhibition, % at 7.35 µM; H-Glu-NHMec fluorogenic cleavage; 290,000 compounds, 1.2% hits;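 active = inhibition above the campaign mean inhibition over all tested compounds plus 3 SD, cut at about 28% in these data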
Large screens that a line does not name were inactive. This is a sample that favours compounds with a hit; in the whole collection about 4.5% have one here.

COc1ccccc1-c1nnc(SCC(=O)NCc2c(C)c(Cl)cc(C(C)C)c2O)o1	CHOP inhibitor 75
CCc1c(C)sc(NC(=O)C2CC2)c1C(=O)OC(C)C	CHOP inhibitor 81
CCN=C1NN=C(c2ccc(C)cc2)CS1	none
CCCC1CC(C)(/C(C)=N\NC(N)=S)OC1=O (stereo unspecified)	M18AAP inhibitor 28
CCCN1C(=O)/C(=C/c2c(NCCCOCC)nc3c(C)cccn3c2=O)SC1=S	CHOP inhibitor 76 (no result: UPR XBP1 act, CHOP UPR activ)
O=C(Nc1ccc(Br)cc1)c1cccn1-c1ncc(C(F)(F)F)cc1Cl	CHOP inhibitor 94.7
CCn1c(C)cc(/C=C2\NC(=O)N(CC(=O)Nc3cccc(C)c3)C2=O)c1C	CHOP inhibitor 80.8
O=C(NC1CCCCC1)c1nn2c(C(F)(F)F)cc(-c3ccco3)nc2c1Br	none
C/C(=N\NC(=O)c1ccccc1O)c1ccc(Br)s1	none
CCc1nc(N2CCCC(C)C2)c2oc3ccccc3c2n1 (stereo unspecified)	CHOP inhibitor 71.8
CC(C)(C)C(=O)C(Cl)C(=O)Nc1ccccc1 (stereo unspecified)	UPR XBP1 act 53.8, CHOP inhibitor 80.4
COC(=O)C(Cc1c[nH]c2ccccc12)NC(=O)c1cccc(S(=O)(=O)N2CCCCC2)c1 (stereo unspecified)	none (no result: p97 inhibitor, NS3 helicase inh, CHOP inhibitor, M18AAP inhibitor)
COCCNS(=O)(=O)c1ccc(OCC(=O)OC)c(Cl)c1	CHOP inhibitor 92.2
CN1CC(c2ccc(Cl)c(Cl)c2)[C@@]2(COc3ccccc3C2=O)[C@@]12C(=O)Nc1ccccc12 (stereo partly specified)	CHOP inhibitor 74
CCc1ccc(N=CC2=C(O)CC(c3ccco3)CC2=O)cc1 (stereo unspecified)	none
O=C(Nc1ccccc1N(C(=O)c1ccco1)S(=O)(=O)c1cccs1)c1ccco1	CHOP inhibitor 84.6
CCOC(=O)c1sc(NC(=O)CSc2n[nH]c(-c3ccncc3)n2)c(C#N)c1C	CHOP inhibitor 85
COC(=O)c1ccccc1S(=O)(=O)N1CCC(C(=O)Nc2ccc(N3CCOCC3)cc2)CC1	none (no result: p97 inhibitor, NS3 helicase inh, CHOP inhibitor, M18AAP inhibitor)
CCOc1ccc(-c2cc(CCCC(=O)N3CCN(c4ccc(OC)cc4)CC3)no2)cc1	CHOP inhibitor 94.1
COc1ccc2cc(C)c(SCC(=O)Nc3cc(C)on3)nc2c1	CHOP inhibitor 84.2
Cn1ncc(C#N)c1/N=C/N(Cc1ccccc1)Cc1ccccc1	CHOP inhibitor 89
Cc1nnc(N/N=C/c2ccccc2O)n1N	none
Fc1cccc(C2CC(c3cccc(Br)c3)Nc3nnnn32)c1 (stereo unspecified)	CHOP inhibitor 82.9
COc1ccc(-c2noc(CN3CCC(Cc4ccccc4)CC3)n2)cc1	none
CCOc1ccc(N(CC(=O)NCc2ccco2)C(=O)CCC(=O)Nc2ccccn2)cc1	none (no result: p97 inhibitor, CHOP inhibitor)
CCOC(=O)c1cc(=O)n2nc(-c3ccccc3F)nc2s1	p97 inhibitor 16
O=C(Nc1ccccc1O)C(c1ccccc1)c1ccccc1	none (no result: p97 inhibitor, CHOP inhibitor)
COc1ccc(S(=O)(=O)Cc2ccc(C(=O)N3CCN(c4cccc(C)c4C)CC3)o2)cc1	CHOP inhibitor 71.1
CC(=O)NC1(c2ccccc2)CCN(c2cc(C)nc(-c3ccccc3)n2)CC1	none
CC(C)CCN1C(=O)c2ccc(C(=O)NCc3ccccn3)cc2C1=O	none (no result: p97 inhibitor, NS3 helicase inh, CHOP inhibitor, M18AAP inhibitor)
COc1ccc(-c2noc(CNS(=O)(=O)c3ccc(NC(C)=O)cc3)n2)cc1	none (no result: p97 inhibitor, CHOP inhibitor)
O=C(Nc1ccccc1)c1nn(-c2ccccc2)c(=O)cc1C(F)(F)F	CHOP inhibitor 73.0
CN(C(=O)COC(=O)C1CCN(S(=O)(=O)c2cccs2)CC1)c1ccccc1	none
O=C(O[C@@H]1Cc2c(O)cc(O)cc2O[C@@H]1c1cc(O)c(O)c(O)c1)c1cc(O)c(O)c(O)c1	p97 inhibitor 42.4, M18AAP inhibitor 64.1
O=C(O)c1ccc(N/N=C/c2ccc3c(c2)OCO3)cc1	CHOP inhibitor 93
Cc1ccc(N2CCN(C(=O)c3ccccc3Br)CC2)c(C)c1	CHOP inhibitor 87.0
Cc1ccc(OCCCCn2cnc3ccccc32)cc1	none
O=C(COc1ccc(F)cc1Br)NCCCN1CCCC1=O	none (no result: p97 inhibitor, NS3 helicase inh, CHOP inhibitor, M18AAP inhibitor)
COc1cc2c(cc1OC)C(c1cc(C)ccc1C)CC(=O)N2 (stereo unspecified)	none (no result: p97 inhibitor, CHOP inhibitor)
COc1ccc(NC(=O)Cc2c(SC)c3ccccc3n2Cc2ccccc2)cc1	CHOP inhibitor 74.1
COc1ccccc1CNC(=O)c1cccc(S(=O)(=O)N(C)c2ccccc2)c1	none (no result: p97 inhibitor, NS3 helicase inh, CHOP inhibitor, M18AAP inhibitor)
CCOC(=O)/C(=N\Nc1ccccc1Cl)N1CC(C)OC(C)C1 (stereo unspecified)	CHOP inhibitor 70.4
O=C(CCN1C(=O)/C(=C\c2ccco2)SC1=S)Nc1ccc(C(=O)O)c(O)c1	M18AAP inhibitor 29.8 (no result: p97 inhibitor, CHOP inhibitor)
COc1cccc(C(c2sc3ncnn3c2O)N2CCN(C(=O)c3ccco3)CC2)c1 (stereo unspecified)	none
C=CCc1cc(C=O)cc(OC)c1OCc1c(Cl)cccc1Cl	CHOP inhibitor 73.0
CCNc1nnc(-c2ccccc2OC)s1	none
Cc1cccc(NC(=S)N/N=C/c2c[nH]c3ccccc23)c1	CHOP inhibitor 91.1
CN(C)c1ccc(NC(=O)Cc2ccccc2)c2ccccc12	none (no result: p97 inhibitor, CHOP inhibitor)
NC1=NC(=O)/C(=C/c2c(OS(=O)(=O)c3ccc(Cl)cc3)ccc3ccccc23)S1	CHOP inhibitor 94
Cc1nc2cc(-c3ccccc3)nn2c(C)c1CCC(=O)N1CCN(c2ccccn2)CC1	CHOP inhibitor 70.8 (no result: UPR XBP1 act, CHOP UPR activ)
CCOC(=O)c1ccccc1NC(=O)c1ccc(NS(C)(=O)=O)cc1	CHOP inhibitor 80.5
O=C(CCNS(=O)(=O)c1cccc2nonc12)Nc1ccc(Cl)cc1	none (no result: p97 inhibitor, CHOP inhibitor)
Cc1csc(C(=O)NN)c1N(C)C	none
Oc1nc(Nc2ccc(Cl)cc2Cl)sc1/C=C1\C=Nc2ccccc21	CHOP inhibitor 73
Fc1ccc(CSc2nc3ncc(Br)cc3[nH]2)cc1	CHOP inhibitor 74
Cc1ccccc1-c1cc(C(=O)NCc2cccc(C(F)(F)F)c2)nn1CC1CC(c2cccc([N+](=O)[O-])c2)=NO1 (stereo unspecified)	none (no result: p97 inhibitor, NS3 helicase inh, CHOP inhibitor, M18AAP inhibitor)
CCOc1ccc(NC(=O)CSc2ncn[nH]2)c([N+](=O)[O-])c1	M18AAP inhibitor 30
Cc1nc(N2CCN(C(=O)c3ccco3)CC2)c2c3c(sc2n1)CCC3	none
